The source made the active and inactive calls. The calls are words filed in the database; no cut-off is given here. Numbered stars: 1 amine (or outer) side, 2 acyl side, 3 side chain; on linkers, the order of the positions; unused ones are H or OH. Bridge positions count the residues as written; N and C are the ends. Square brackets hold non-standard residues; d marks the D form. Peptide text beside a SMILES is read from it. I, II: the chains in the order shown. Actinocin(1to9) = Cc1c2oc3c(C)ccc(C(=O)[*:2])c3nc-2c(C(=O)[*:1])c(N)c1=O; NMeV = CN[C@H](C(=O)O)C(C)C; Sar = CNCC(=O)O
Assays:
[1] = Inhibition of elF4A-mediated renilla luciferase translational activity at 200 to 2000 nM in presence of HCV IRES element
[2] = Inhibition of elF4A-mediated renilla luciferase translational activity at 100 to 200 nM in presence of HCV IRES element
Jurkat = test: Antiproliferative activity against human Jurkat cells assessed as incorporation of [3H]thymidine in nuclear DNA at 2.5 uM after 24 hrs by scintillation counting; format: functional, cell-based
Procedure, shortened: (§1)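 Each of three tumour cell lines incubated with compound at 2.5 μM for 24 h, then [³H]thymidine added to monitor DNA synthesis; initial proliferation screen.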

MDA-MB-231 = test: Antiproliferative activity against human MDA-MB-231 cells assessed as incorporation of [3H]thymidine in nuclear DNA at 2.5 uM after 24 hrs by scintillation counting; format: functional, cell-based; procedure, shortened: as §1
HeLa [3] = test: Antiproliferative activity against human HeLa cells assessed as incorporation of [3H]thymidine in nuclear DNA at 2.5 uM after 24 hrs by scintillation counting; format: functional, cell-based; procedure, shortened: as §1
HeLa [4] = test: Inhibition of protein synthesis in human HeLa cells assessed as [35S]cysteine/methionine utilization after 2 hrs by scintillation spectroscopy; format: functional, cell-based
Procedure, shortened: (§2)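 HeLa cells incubated 2 h with varying compound concentrations plus [³⁵S]cysteine/methionine (translation) or [³H]uridine (transcription). Protein synthesis: scintillation counting of TCA-precipitated protein on PVDF membrane. Transcription: scintillation counting of nucleic acids bound to GF/C glass fibre filter.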

[5] = Effect on peptidyl transfer assessed as [35S]methionyl-puromycin formation by TLC
HeLa [6] = test: Inhibition of transcriptional activity in human HeLa cells assessed as [3H]uridine utilization after 2 hrs by scintillation counting; format: functional, cell-based; procedure, shortened: as §2
[7] = target: Elongation factor 2 (Homo sapiens) (UniProt P13639); test: Inhibition of eEF2-mediated tRNA translocation assessed as inhibition of phenylalanyl puromycin formation
Procedure, shortened: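 Set up as eEF1A binding assay but with GTP; 5 min at 37°C, compound added to 200 μM final, 5 min at room temperature, then eEF2, puromycin and GTP added; 10 min at 37°C; ethyl acetate-extractable phenylalanyl-puromycin counted by scintillation.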

Saccharomyces cerevisiae [8] = test: Fold resistance, ratio of IC50 Saccharomyces cerevisiae J407alpha expressing ribosomal protein cyh2 and harboring mutation in rpl28 to IC50 for Saccharomyces cerevisiae J47alpha; format: functional
Procedure, shortened: (§3)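 Four isogenic S. cerevisiae strain pairs, each differing only by presence or absence of cyh2, exposed to varying compound concentrations; growth read by optical density; IC50 derived per strain, resistance as ratio between paired strains.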

[9] = Binding affinity to 60S ribosome E-site by footprinting assay
Procedure, shortened: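 DMS footprinting of salt-washed 80S ribosomes preincubated 5 min at room temperature with compound, DMS then 5 min at 37°C; rRNA primer extension with AMV reverse transcriptase and [α-³²P]TTP, sequencing gel. For K_D, 300 μl volume at 50 or 100 nM ribosomes titrated with increasing compound.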

HEK-293T [10] = test: Effect on polyribosome profiling in human HEK293T cells assessed as accumulation of 80S ribosomes at 100 uM after 30 mins by spectrophotometry; format: functional, cell-based
Procedure, shortened: (§4)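 HEK 293T cells treated 30 min with compound, then lysed; lysates centrifuged through 15–45% sucrose gradient to give polysome profiles.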

Saccharomyces cerevisiae [11] = test: Fold resistance, ratio of IC50 for Saccharomyces cerevisiae BY740 expressing ribosomal protein cyh2 and harboring mutation in rpl28 to IC50 for Saccharomyces cerevisiae […]; format: functional; procedure, shortened: as §3
Oryctolagus cuniculus = species: Oryctolagus cuniculus; test: Inhibition of translational activity in rabbit reticulocyte assessed as occurrence of ribosomal arrest at start codon at 10 mM by toeprinting assay; format: functional
Procedure, shortened: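 Labelled rabbit β-globin mRNA incubated in rabbit reticulocyte lysate with inhibitor; mixture centrifuged through sucrose gradient, 80S fractions taken to isolate stalled ribosomes; primer extended by AMV reverse transcriptase toward stalled ribosome to map arrest site.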

Saccharomyces cerevisiae [12] = test: Antimicrobial activity against Saccharomyces cerevisiae BY108; format: functional, organism-based; procedure, shortened: as §3
Saccharomyces cerevisiae [13] = test: Antimicrobial activity against Saccharomyces cerevisiae BY740 expressing ribosomal protein cyh2 and harboring mutation in rpl28; format: functional, organism-based; procedure, shortened: as §3
Saccharomyces cerevisiae [14] = test: Antimicrobial activity against Saccharomyces cerevisiae BY724 expressing ribosomal protein cyh2 and harboring mutation in rpl28; format: functional, organism-based; procedure, shortened: as §3
Saccharomyces cerevisiae [15] = test: Antimicrobial activity against Saccharomyces cerevisiae JB503; format: functional, organism-based; procedure, shortened: as §3
Saccharomyces cerevisiae [16] = test: Antimicrobial activity against Saccharomyces cerevisiae BY686 expressing ribosomal protein cyh2 and harboring mutation in rpl28; format: functional, organism-based; procedure, shortened: as §3
[17] = target: Elongation factor 2 (Homo sapiens) (UniProt P13639); test: Inhibition of eEF2-mediated tRNA translocation assessed as decrease in tripeptide (Met-Phe-Phe) formation by TLC
[18] = target: T1, Elongation factor 1-alpha 1 (Homo sapiens) (UniProt P68104); test: Inhibition of eEF1A-mediated tRNA binding to ternary complex at 200 uM after 10 mins by filtration binding assay
T1 sequence (whole entry): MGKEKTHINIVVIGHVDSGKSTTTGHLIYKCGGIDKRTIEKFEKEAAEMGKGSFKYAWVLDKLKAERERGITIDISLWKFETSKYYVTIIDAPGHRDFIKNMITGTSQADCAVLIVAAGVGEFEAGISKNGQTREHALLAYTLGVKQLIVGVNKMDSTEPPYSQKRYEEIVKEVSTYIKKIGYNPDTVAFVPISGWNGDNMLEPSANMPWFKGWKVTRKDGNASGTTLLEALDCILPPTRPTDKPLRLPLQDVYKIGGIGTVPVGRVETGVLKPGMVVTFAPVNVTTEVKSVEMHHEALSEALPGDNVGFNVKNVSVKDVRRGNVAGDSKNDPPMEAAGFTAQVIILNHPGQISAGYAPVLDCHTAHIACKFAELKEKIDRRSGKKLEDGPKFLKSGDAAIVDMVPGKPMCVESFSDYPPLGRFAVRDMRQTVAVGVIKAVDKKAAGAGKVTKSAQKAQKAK
Procedure, shortened: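 Ribosomes (89 pmol) in 20 mM HEPES pH 7.4, 100 mM KCl, 10 mM MgCl₂, 1 mM DTT with 200 ng poly(U), 2.2 μg eEF1A, 150 μM GDPNP and 200 μM compound, before 10 pmol [¹⁴C]Phe-tRNA^Phe added; 10 min at 37°C; nitrocellulose filtration, scintillation counting.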

HEK-293T [19] = test: Effect on polyribosome profiling in human HEK293T cells assessed as depletion of polysomes at 50 uM after 30 mins by spectrophotometry; format: functional, cell-based; procedure, shortened: as §4
[20] = Effect on polyribosome profiling assessed as accumulation of 80S ribosomes after 15 mins by scintillation spectroscopy; format: functional
Procedure, shortened: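 Capped [³²P]-labelled rabbit β-globin RNA incubated in rabbit reticulocyte lysate with compound for 15 min, then centrifuged through 10–35% sucrose gradient.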

[21] = target: Elongation factor 2 (Homo sapiens) (UniProt P13639); test: Inhibition of eEF2-mediated tRNA translocation assessed as induction of dipeptide accumulation by TLC
Saccharomyces cerevisiae [22] = test: Antimicrobial activity against Saccharomyces cerevisiae JB281; format: functional, organism-based; procedure, shortened: as §3
Saccharomyces cerevisiae [23] = test: Antimicrobial activity against Saccharomyces cerevisiae J407alpha expressing ribosomal protein cyh2 and harboring mutation in rpl28; format: functional, organism-based; procedure, shortened: as §3
Saccharomyces cerevisiae [24] = test: Antimicrobial activity against Saccharomyces cerevisiae J47alpha; format: functional, organism-based; procedure, shortened: as §3
Saccharomyces cerevisiae [25] = test: Fold resistance, ratio of IC50 for Saccharomyces cerevisiae BY724 expressing ribosomal protein cyh2 and harboring mutation in rpl28 to IC50 for Saccharomyces cerevisiae BY108; format: functional; procedure, shortened: as §3
[26] = Inhibition of [32P]deacetylated phe-tRNA binding to 60S ribosome E-site by footprinting assay
HEK-293T [27] = test: Effect on polyribosome profiling in human HEK293T cells assessed as depletion of polysomes at 100 uM after 30 mins by spectrophotometry; format: functional, cell-based; procedure, shortened: as §4
Saccharomyces cerevisiae [28] = test: Fold resistance, ratio of IC50 for Saccharomyces cerevisiae BY686 expressing ribosomal protein cyh2 and harboring mutation in rpl28 to IC50 Saccharomyces cerevisiae JB503; format: functional; procedure, shortened: as §3

Structure (SMILES): CC(/C=C/C(C)=C/[C@@H]1Cc2nc(cs2)[C@@H](C)C[C@@H](N)CC(=O)O[C@@H](C)C/C(C)=C/C=C\C(=O)O1)=C\CN(C)C
- inhibition [1]: Active
- inhibition [2]: Active

Structure (SMILES): CO[C@@H](/C=C/CC/C=C/C(=O)O)[C@@H](O)[C@H](C)/C=C(\C)[C@H](O)[C@H](C)C(=O)CCCC1CC(=O)NC(=O)C1
- Activity (Jurkat): inactive
- Activity (MDA-MB-231): inactive
- Activity (HeLa [3]): inactive

Structure (SMILES): CO[C@@H](/C=C/CC/C=C/C(=O)O)[C@@H](O)[C@H](C)[C@@H](O)/C(C)=C/[C@H](C)C(=O)CCCC1CC(=O)NC(=O)C1
- inhibition (HeLa [4]): inactive
- Activity (Jurkat): inactive
- Activity (MDA-MB-231): inactive
- Activity (HeLa [3]): inactive

Structure (SMILES): CO[C@H]1/C=C/CC/C=C/C(=O)O[C@H]([C@H](C)C(=O)CCCC2CC(=O)NC(=O)C2)/C(C)=C\[C@@H](C)[C@@H]1O
- inhibition (HeLa [4]): inactive
- Activity (Jurkat): inactive
- Activity (MDA-MB-231): inactive
- Activity (HeLa [3]): inactive

Structure (SMILES): CSC[S@@+]([O-])CC(CO)NC(=O)/C=C/c1c(C)[nH]c(=O)[nH]c1=O (stereo not given in full)
- Activity [5]: Active

Structure (SMILES): C/C(=C\[C@H](C)C(=O)C[C@H](O)CC1CC(=O)NC(=O)C1)[C@@H]1OC(=O)CCCC/C=C/C=C\[C@@H]1C [2H LACTIMIDOMYCIN K]
- IC50 (HeLa [4]): 0.0985 µM
- Activity (Jurkat): inactive
- Activity (MDA-MB-231): inactive
- Activity (HeLa [3]): inactive
- IC50 (HeLa [6]): > 10 µM

Structure (SMILES): C[C@@H]1C[C@@H]([C@H](O)CC2CC(=O)NC(=O)C2)C(=O)[C@@H](C)C1 [CYCLOHEXIMIDE]
- inhibition [7]: Active
- Ratio IC50 (Saccharomyces cerevisiae [8]): 232.2
- Activity [9]: Dose-dependent effect
- Kd [9]: 15 µM
- Activity (HEK-293T [10]): inactive
- Ratio IC50 (Saccharomyces cerevisiae [11]): 76.3
- IC50 (HeLa [4]): 0.532 µM
- inhibition (HeLa [4]): Dose-dependent effect
- inhibition (Oryctolagus cuniculus): inactive
- IC50 (Saccharomyces cerevisiae [12]): 0.675 µM
- IC50 (Saccharomyces cerevisiae [13]): 17.3 µM
- IC50 (Saccharomyces cerevisiae [14]): 52.1 µM
- IC50 (Saccharomyces cerevisiae [15]): 0.032 µM
- IC50 (Saccharomyces cerevisiae [16]): 7.42 µM
- inhibition [17]: Active
- inhibition [18]: inactive
- Activity (HEK-293T [19]): Active
- Activity [20]: Active
- inhibition [21]: Active
- IC50 (Saccharomyces cerevisiae [22]): 0.227 µM
- IC50 (Saccharomyces cerevisiae [23]): 20.5 µM
- IC50 (Saccharomyces cerevisiae [24]): 0.088 µM
- Ratio IC50 (Saccharomyces cerevisiae [25]): 77
- inhibition [26]: inactive
- Activity (HEK-293T [27]): inactive
- IC50 (HeLa [6]): 2.88 µM
- Ratio IC50 (Saccharomyces cerevisiae [28]): 232.4

Structure (SMILES): Cc1c2oc3c(C)ccc(C(=O)N[C@@H]4C(=O)N[C@H](C(C)C)C(=O)N5CCC[C@H]5C(=O)N(C)CC(=O)N(C)[C@@H](C(C)C)C(=O)O[C@@H]4C)c3nc-2c(C(=O)N[C@@H]2C(=O)N[C@H](C(C)C)C(=O)N3CCC[C@H]3C(=O)N(C)CC(=O)N(C)[C@@H](C(C)C)C(=O)O[C@@H]2C)c(N)c1=O [DACTINOMYCIN] (I: T[dV]P[Sar][NMeV] / II: T[dV]P[Sar][NMeV]; ester I:1-I:C, II:1-II:C; linker I:N-II:N via Actinocin(1to9))
- IC50 (HeLa [4]): 0.52 µM
- inhibition (HeLa [4]): Dose-dependent effect
- IC50 (HeLa [6]): 0.262 µM

Structure (SMILES): CO[C@H]1/C=C/CC/C=C/C(=O)O[C@@H](/C(C)=C/[C@H](C)C(=O)/C=C/CC2CC(=O)NC(=O)C2)[C@@H](C)[C@@H]1O [DIDEHYDRO ISOMIGRASTATIN]
- IC50 (HeLa [4]): 1.91 µM
- Activity (Jurkat): inactive
- Activity (MDA-MB-231): inactive
- Activity (HeLa [3]): inactive
- IC50 (HeLa [6]): > 10 µM

Structure (SMILES): CO[C@H]1/C=C/CC/C=C/C(=O)O[C@@H](/C(C)=C/[C@H](C)C(=O)CCCC2CC(=O)NC(=O)C2)[C@@H](C)[C@@H]1O [ISOMIGRASTATIN]
- IC50 (HeLa [4]): 0.624 µM
- inhibition (HeLa [4]): Dose-dependent effect
- Activity (Jurkat): inactive
- Activity (MDA-MB-231): inactive
- Activity (HeLa [3]): inactive
- IC50 (HeLa [6]): > 10 µM

From ChEMBL document CHEMBL1221230, “Inhibition of eukaryotic translation elongation by cycloheximide and lactimidomycin” (Nat Chem Biol, 2010)
